Experimental data pooled from the literature.
Compare with care: the assays were run in different laboratories.
Target: Serine/threonine-protein kinase 16 (STK16, Homo sapiens, UniProt O75716)

| Compound | assay | conditions | remaining binding |
| --- | --- | --- | --- |
| O=C(Nc1c[nH]nc1C(=O)NC1CCNCC1)c1cc(F)cc(F)c1 | binding, competition with immobilised ligand | 1 µM | 100% |
| c1cnn2ncc(-c3ccnc(N4CCC45COC5)n3)c2c1 | binding | 1 µM | 78% |
| CO[C@@H](C)c1c(Nc2ccc([C@H](N(C)C(=O)C3CCS(=O)(=O)CC3)C(F)(F)F)cc2)cnc2cc(Cl)nn12 | cell-free assay, competition with immobilised ligand | 1 µM | 75% |
| CN(CCCC(F)(F)F)c1nccc(-c2cnn3ncccc23)n1 | binding | 1 µM | 79% |
| COc1cnc(Nc2cccc(S(N)(=O)=O)c2)nc1N1CCN(c2ccccc2)C(=O)C1 | binding, competition with immobilised ligand | 1 µM | 30% |
| CN(C)CC#Cc1ccc(OCCCc2sc(N3CCc4cccc(C(=O)Nc5nc6ccccc6s5)c4C3)nc2C(=O)O)c(F)c1 | cell-free assay, competition with immobilised ligand | 1 µM | 92% |
| CN(C)c1ncc(F)c(-c2cnn3ncccc23)n1 | binding | 1 µM | 87% |
| CCC(=O)N[C@@H]1CC[C@H](C(=O)N(C)c2ccc(-c3nc4ccccc4o3)cc2)C1 | cell-free assay, competition with immobilised ligand | 1 µM | 100% |
| COc1cc(Nc2nccc(-c3cnn4nc(OC)ccc34)n2)cc(C(F)(F)F)c1 | binding, competition with immobilised ligand | 1 µM | 53% |
| COc1ccnn2ncc(-c3ccnc(N(C)C)n3)c12 | binding | 1 µM | 85% |
| O=C(c1ccc(Nc2ncc(Cl)c(-c3ccc(Cl)s3)n2)cc1)N1CCC(N2CCCC2)CC1 | binding, competition with immobilised ligand | 1 µM | 0.05% |
| c1cncc(-c2cccc(Nc3nccc(NC4CCCCC4)n3)c2)c1 | binding, competition with immobilised ligand | 10 µM | 42% |
| CN(C)C(=O)Cn1cc(-c2nc([C@@](C)(c3ccc(-c4cnc(N)nc4)cc3)C3CC3)no2)cn1 | cell-free assay, competition with immobilised ligand | 1 µM | 100% |
| CN(C)c1nccc(-c2cnc3ncccn23)n1 | binding | 1 µM | 92% |
| CCN1CCN(Cc2ccc(C(=O)Nc3ccc(C)c(Oc4ccc5c(c4)CC(=O)N5)c3)cc2C(F)(F)F)CC1 | binding, competition with immobilised ligand | 1 µM | 100% |
| N[C@H]1CCN(c2nccc(-c3cnn4ncccc34)n2)C1 | binding | 1 µM | 91% |
| O=C(c1ccc(Nc2nccc(-c3cc4ccccc4s3)n2)cc1)N1CCC(N2CCCC2)CC1 | binding, competition with immobilised ligand | 1 µM | 18% |
| CCc1ccccc1C(=O)Nc1n[nH]c2c(C)c(F)c(C3C(C#N)=C(C)N(C)C(C)=C3C#N)cc12 | cell-free assay, competition with immobilised ligand | 1 µM | 79% |
| O=C(NCCCN1CCOCC1)c1ccc(Nc2nccc(-c3cc4ccccc4s3)n2)cc1 | binding, competition with immobilised ligand | 1 µM | 32% |
| COc1ncc2cc3ccccc3nc2c1C#N | cell-free assay, competition with immobilised ligand | 5 µM | 90% |
| CNC(=O)Nc1ccc2c(c1)CC[C@@]21OC(=O)N(CC(=O)N(Cc2ccc(F)cc2)[C@@H](C)C(F)(F)F)C1=O | cell-free assay, competition with immobilised ligand | 1 µM | 84% |
